Experimental findings from PMC6528680 (Journal of natural products, 2019) are described below.

The subject of one series is RAW 264.7 cells. Description: RAW 264.7 cell viability. The class given is cell-based, murine. The following applies: at approximately 3 μM; data not shown.
Series [1] is classed as in vivo. The following applies: C57BL/6J mice.
Series [2] is classed as in vivo, mice (C57BL/6J, C3H/HeJ). In outline:
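Oral gavage of 500 mg/kg in DMSO to C57BL/6J and C3H/HeJ mice (n=3–4/group), with sampling at 30 min under isoflurane. Marrow pellets were suspended in 50 mM sodium acetate pH 5 for 2 h on ice and centrifuged. Serum was acidified to pH 5 with HCl before HLB extraction and LC/MS. Marrow concentrations were corrected to pellet volume, assuming density 1.06 g/ml. Mean ± SEM.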

Series [3] is classed as in vivo, mice (C57BL/6J, C3H/HeJ, mps/mps). In a few lines: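 Test compound dosed IP at 100 mg/kg in DMSO to 15-week female BL/6J, female HeJ and male mps/mps mice (n=3–5/group). Blood and marrow were taken under isoflurane at 20 min. Marrow pellets were resuspended in 50 mM sodium acetate pH 5 and held 2 h on ice, then supernatants were kept. Serum was acidified to pH 5, and aglycone and glucuronide were measured by HLB solid-phase extraction and LC/MS. Mean ± SEM.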

Another series deals with T1, recombinant human GUSB (Homo sapiens, UniProt P08236).
T1 sequence (P08236 23-651): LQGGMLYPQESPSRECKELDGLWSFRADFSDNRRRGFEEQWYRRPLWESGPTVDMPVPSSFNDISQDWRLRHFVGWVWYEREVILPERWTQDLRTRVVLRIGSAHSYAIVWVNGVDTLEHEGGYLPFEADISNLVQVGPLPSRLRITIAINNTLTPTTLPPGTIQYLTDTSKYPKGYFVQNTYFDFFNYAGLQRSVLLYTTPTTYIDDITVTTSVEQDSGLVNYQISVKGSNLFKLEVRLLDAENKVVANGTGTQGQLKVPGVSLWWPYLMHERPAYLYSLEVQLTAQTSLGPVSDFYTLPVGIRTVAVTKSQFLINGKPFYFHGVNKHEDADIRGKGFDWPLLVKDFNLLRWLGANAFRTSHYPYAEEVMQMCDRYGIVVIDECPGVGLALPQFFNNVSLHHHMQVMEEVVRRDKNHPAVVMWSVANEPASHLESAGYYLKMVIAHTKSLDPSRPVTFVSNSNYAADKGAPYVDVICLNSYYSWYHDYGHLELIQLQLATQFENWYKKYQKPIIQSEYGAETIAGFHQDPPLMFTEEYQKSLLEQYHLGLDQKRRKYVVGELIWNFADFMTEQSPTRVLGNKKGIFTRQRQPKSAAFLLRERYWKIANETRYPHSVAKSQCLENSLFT
As to the kind of experiment: GUSB-specificity of substrate deconjugation. The class given is biochemical. The following applies: 37°C, 50 mM sodium acetate buffer pH 5. In a few lines: (§1)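 Recombinant human GUSB, HPSE or KL, normalized to molarity, was incubated 30–60 min at 37°C in 50 mM sodium acetate pH 5 with 4-methylumbelliferyl-glucuronide or phenolphthalein-glucuronide at above-Km concentrations. Reactions were quenched. Product was quantified against 4-MU or phenolphthalein standard curves by fluorescence (Ex 360/Em 470 nm) or absorbance at 540 nm. Rates are given as nmol product per enzyme amount per min.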

The target of another series is T2, recombinant human KL (Homo sapiens, UniProt Q9UEF7).
T2 sequence (Q9UEF7 34-1012): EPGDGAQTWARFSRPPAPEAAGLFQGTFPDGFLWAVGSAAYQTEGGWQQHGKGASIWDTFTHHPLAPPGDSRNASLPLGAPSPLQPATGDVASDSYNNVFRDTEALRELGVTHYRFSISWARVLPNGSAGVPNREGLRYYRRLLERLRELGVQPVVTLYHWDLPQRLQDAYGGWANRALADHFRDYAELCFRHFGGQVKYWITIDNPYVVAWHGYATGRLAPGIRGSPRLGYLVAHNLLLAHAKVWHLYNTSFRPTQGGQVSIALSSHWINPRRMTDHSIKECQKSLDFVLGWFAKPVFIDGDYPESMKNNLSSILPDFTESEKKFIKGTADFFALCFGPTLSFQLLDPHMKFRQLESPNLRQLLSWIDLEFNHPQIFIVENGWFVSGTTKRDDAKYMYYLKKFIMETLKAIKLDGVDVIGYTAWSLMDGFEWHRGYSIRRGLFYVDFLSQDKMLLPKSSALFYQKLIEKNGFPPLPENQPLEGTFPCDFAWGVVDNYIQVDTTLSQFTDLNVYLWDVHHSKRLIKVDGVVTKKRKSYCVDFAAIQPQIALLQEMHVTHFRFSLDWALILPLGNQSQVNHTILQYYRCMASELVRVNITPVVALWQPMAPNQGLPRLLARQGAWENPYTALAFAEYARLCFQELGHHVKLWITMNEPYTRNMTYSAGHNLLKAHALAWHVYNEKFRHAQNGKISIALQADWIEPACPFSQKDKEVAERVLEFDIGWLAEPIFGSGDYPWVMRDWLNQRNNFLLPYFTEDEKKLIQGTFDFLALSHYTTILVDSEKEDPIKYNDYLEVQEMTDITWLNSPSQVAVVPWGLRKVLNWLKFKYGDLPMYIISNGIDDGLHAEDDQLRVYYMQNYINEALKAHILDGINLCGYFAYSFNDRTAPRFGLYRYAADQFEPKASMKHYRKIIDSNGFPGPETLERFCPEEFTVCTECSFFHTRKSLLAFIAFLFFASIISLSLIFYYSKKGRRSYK
As to the kind of experiment: GUSB-specificity of substrate deconjugation. It counts as biochemical. The following applies: 37°C, 50 mM sodium acetate buffer pH 5. In outline: as §1

Another series deals with T3, recombinant human HPSE (Homo sapiens, UniProt Q9Y251).
T3 sequence (Q9Y251 158-543 limits assumed): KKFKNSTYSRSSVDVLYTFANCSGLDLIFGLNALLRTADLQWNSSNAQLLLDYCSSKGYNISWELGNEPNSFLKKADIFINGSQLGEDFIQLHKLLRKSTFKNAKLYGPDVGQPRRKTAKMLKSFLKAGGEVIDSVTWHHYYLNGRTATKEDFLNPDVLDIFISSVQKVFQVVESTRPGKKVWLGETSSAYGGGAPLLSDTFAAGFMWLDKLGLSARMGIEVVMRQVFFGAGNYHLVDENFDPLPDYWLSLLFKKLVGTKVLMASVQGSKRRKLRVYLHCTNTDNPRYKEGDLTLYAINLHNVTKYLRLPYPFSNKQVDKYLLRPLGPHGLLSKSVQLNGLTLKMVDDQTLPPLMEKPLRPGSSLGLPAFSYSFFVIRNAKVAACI
T3 sequence (Q9Y251 36-109 limits assumed): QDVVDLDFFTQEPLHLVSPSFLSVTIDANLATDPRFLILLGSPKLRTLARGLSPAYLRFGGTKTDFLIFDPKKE
Description: GUSB-specificity of substrate deconjugation. It counts as biochemical. The following applies: 37°C, 50 mM sodium acetate buffer pH 5. In outline: as §1

For series [4], the target named is T4, GUSB (Mus musculus, UniProt P12265).
T4 sequence (P12265 23-648): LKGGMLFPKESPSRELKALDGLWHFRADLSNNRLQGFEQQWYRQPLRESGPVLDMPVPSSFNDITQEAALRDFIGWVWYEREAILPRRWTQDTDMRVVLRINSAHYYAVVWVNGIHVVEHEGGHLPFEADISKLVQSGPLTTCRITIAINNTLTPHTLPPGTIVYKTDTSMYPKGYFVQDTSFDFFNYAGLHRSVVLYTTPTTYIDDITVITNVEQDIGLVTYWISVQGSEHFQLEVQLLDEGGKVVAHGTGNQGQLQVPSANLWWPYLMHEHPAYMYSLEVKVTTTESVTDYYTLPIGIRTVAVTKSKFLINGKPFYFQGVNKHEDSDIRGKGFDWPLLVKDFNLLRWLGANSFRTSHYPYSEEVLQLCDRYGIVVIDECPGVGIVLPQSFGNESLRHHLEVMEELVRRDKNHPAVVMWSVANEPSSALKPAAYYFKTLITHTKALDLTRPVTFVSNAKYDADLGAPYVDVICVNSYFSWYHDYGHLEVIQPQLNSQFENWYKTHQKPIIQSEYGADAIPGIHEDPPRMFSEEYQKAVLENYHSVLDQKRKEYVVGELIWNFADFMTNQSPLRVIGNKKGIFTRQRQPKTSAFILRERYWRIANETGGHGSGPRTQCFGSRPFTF
It counts as in vivo, C57BL/6J mice. The following applies: SL 1 g/kg IP 1 h before oral curcumin 500 mg/kg. In a few lines: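 Mice were pretreated with saccharolactone (1 g/kg in saline, IP) 1 h before oral gavage of 500 mg/kg curcumin in DMSO. Serum (clotted 10 min RT, 8,000 g 10 min) and marrow were taken at 30 min. Marrow was resuspended in 50 mM sodium acetate pH 5 and held 2 h on ice. Aglycone curcumin and curcumin-glucuronide were measured by LC/MS after HLB extraction.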

Series [5] addresses T4, GUSB. As to the kind of experiment: Ex vivo saccharolactone added to marrow suspensions from curcumin-treated mice. The class given is biochemical, C57BL/6J mice. The note with it: 10 mM SL in sodium acetate buffer. In outline:
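Female 4-week C57BL/6J mice were gavaged with 500 mg/kg oral curcumin in DMSO. Leg marrow was spun out (10,000 g, 15 s) at 30 min and resuspended in 50 mM sodium acetate pH 5 with or without 10 mM saccharolactone. It was held 2 h on ice, then supernatants were taken. Aglycone and glucuronide were quantified by LC/MS (HLB extraction, C18, SRM) as % of total curcumin. n=3–4/group.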

Series [6] deals with T4, GUSB. It counts as biochemical, C57BL/6NJ mice. The following applies: SL 10 mM, 10 μM curcumin-glucuronide, 2 h, 37°C.

Where two headings read alike, the source gives them in different places. Marks after values point to notes of the source that are not given here.

With `COc1cc(/C=C/C(=O)CC(=O)/C=C/c2ccc(O)c(OC)c2)ccc1O` [aglycone curcumin, curcumin], the “Effect on RAW 264.7 cell viability” value in the series on RAW 264.7 cells is reported as “did not alter”. Further, the “Aglycone curcumin as share of total curcumin in serum” value in [1] (30 min post oral dose, n=11) is recorded as 0.24% ± 0.07%. In addition, the “Aglycone curcumin as share of total curcumin in lyophilized whole bone marrow” value in series [1] (post oral dose, n=8) is given as 0.77% ± 0.21%. Further, the “Aglycone curcumin as share of total curcumin in perfusing serum” value in series [2] (30 min post oral dose, C57BL/6J) was 0.1–0.2 % of total curcumin. Besides, in series [2] (C3H/HeJ, 30 min after oral 500 mg/kg curcumin, mean (SEM)), the Concentration in serum result is on record as “nd (≤0.01) μM”. Further, in [2] (oral 500 mg/kg curcumin, 30 min), the “Absolute and relative amounts of marrow aglycone curcumin lower in HeJ vs BL/6J” value is 59–65%. Moreover, in [3] (BL/6J serum, IP curcumin), the “Aglycone curcumin as share of circulating total curcumin” value is recorded as less than 4%. For the same molecule, the “Aglycone curcumin as share of total in ex vivo bone marrow suspensions” value in series [3] (BL/6J, IP curcumin) was 51 % of total. The “Bone marrow aglycone curcumin (% of total curcumin) lower vs BL/6J” value in series [3] (HeJ mice, IP curcumin) is 73%. Further, in series [3] (mps/mps mice, IP curcumin), the “Bone marrow aglycone curcumin (% of total curcumin) decrease vs BL/6J” value worked out at 88% and the “Increase of circulating curcumin concentrations vs BL/6J” value is reported as 3.2 fold. Also, the Concentration in serum in series [3] (mps/mps, 20 min after IP 100 mg/kg curcumin, mean (SEM)) is 22.8 (6.9)^a,b μM.

`Cc1cc(=O)oc2cc(O[C@@H]3O[C@H](C(=O)O)[C@@H](O)[C@H](O)[C@H]3O)ccc12` [glucuronidated 4-MU, 4-methylumbelliferyl-glucuronide]: the “Rate of cleavage by GUSB” value on recombinant human GUSB was found to be 2.64 nmol 4-MU/pmol enzyme/min. In addition, at recombinant human KL (without effect), the “Rate of cleavage by KL” value is less than 0.007 nmol 4-MU/nmol enzyme/min. The “Rate of cleavage by HPSE” value on recombinant human HPSE (without effect) is recorded as less than 0.007 nmol 4-MU/nmol enzyme/min.

Consider `O=C1OC(c2ccc(O)cc2)(c2ccc(O[C@@H]3O[C@H](C(=O)O)[C@@H](O)[C@H](O)[C@H]3O)cc2)c2ccccc21` (stereo partly shown) [glucuronidated PheP, Phenolphthalein-glucuronide], for which, on recombinant human GUSB, the “Rate of cleavage by GUSB” value was determined as 23.5 nmol PheP/nmol enzyme/min. In addition, the “Rate of cleavage by KL” value on recombinant human KL was 1.0 nmol PheP/nmol enzyme/min. The “Rate of cleavage by HPSE” value on recombinant human HPSE came out at 0.14 nmol PheP/nmol enzyme/min.

With `O.O=C(O)[C@@H](O)[C@H]1OC(=O)[C@H](O)[C@H]1O` [saccharolactone, D-Saccharic acid 1,4-lactone monohydrate], on GUSB [4], the “Aglycone curcumin levels in marrow suspensions after in vivo inhibitor treatment” value was “no longer detectable”. On GUSB [4] (data not shown), the “Effect on serum levels of aglycone curcumin” value was “unchanged”. Further, the “Aglycone curcumin in marrow suspensions with inhibitor added ex vivo” value at GUSB [5] is “not detected”. The “Effect on deconjugation of GC in marrow-conditioned media” value on GUSB [6] is “inhibitable”.
